Laboratory results reported in PubChem BioAssay.
Calls of active or inactive are those of the source.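 How the source made its calls, unless noted: active means visually confirmed hit in the image check and inhibition above 20%; inconclusive means visually confirmed hit but inhibition not above 20%; inactive means no visual hit in the image check.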

Legend:
[1] = inhibitors of TNFa-induced NFkB p65 translocation, primary screen, imaging, HUVEC, MLSMR starter and 10KST1 sets (AID 438;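 active means inhibition above 20% together with a positive visual image hit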;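 further: compound added about 3h40 before a 20 min TNFalpha stimulation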;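 on inhibition: signal is the nuclear over cytoplasmic p65 intensity ratio per well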); settings: HUVEC TNFa-induced p65 nuclear translocation; cell count: measured here: nuclei count (cytotoxicity indicator), at 2.08 µM; inhibition: at 2 µM, stronger effect = higher value, 0% TNFa-plus-vehicle, 100% no-TNFa wells
[2] = inhibitors of mutant huntingtin aggregation, primary screen, imaging, exon1htt(103Q)mCFP cells, high-content imaging (AID 483;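 active means visual image review flags a hit and inhibition of aggregation exceeds 20%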;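 further: compound exposure lasted 3 days before fixation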;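 on nuclei count: percent of the per-plate median nuclei count of sample wells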); settings: exon1htt(103Q)mCFP cell line, aggregate imaging, at 2 µM; inhibition of aggregation: stronger effect = higher value; nuclei count: measured here: cell count, toxicity
[3] = inhibitors of E-selectin induction by TNFa, primary screen, imaging, HUVEC, immunofluorescence, MLSMR starter and 10KST1 sets (AID 487); settings: HUVEC TNFalpha-induced E-selectin immunofluorescence imaging, at 2 µM; inhibition: stronger effect = higher value; nuclei count: measured here: cell number, toxicity;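 on inhibition: signal is fraction of cell area covered by stained E-selectin grains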;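 on nuclei count: 100% = median nuclei count of all wells on the same plate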
[4] = target: Voltage-gated potassium channel subunit beta-2 (Rattus norvegicus) (UniProt P62483); assay: KvBeta enzyme negative modulators, primary screen, biochemical, NADPH fluorescence (AID 622;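 active means fluorescence slope higher than the sample average by over 3 SD, cut at about -0.22 in these data, passing the limit was not always enough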;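 further: slope of raw intensity against log time taken from 70 to 1610 s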); settings: recombinant KvBeta, 4-cyanobenzaldehyde reduction, at 10 µM, stronger effect = higher value
Sequence of Voltage-gated potassium channel subunit beta-2 (Rattus norvegicus) (P62483 whole entry, looked up): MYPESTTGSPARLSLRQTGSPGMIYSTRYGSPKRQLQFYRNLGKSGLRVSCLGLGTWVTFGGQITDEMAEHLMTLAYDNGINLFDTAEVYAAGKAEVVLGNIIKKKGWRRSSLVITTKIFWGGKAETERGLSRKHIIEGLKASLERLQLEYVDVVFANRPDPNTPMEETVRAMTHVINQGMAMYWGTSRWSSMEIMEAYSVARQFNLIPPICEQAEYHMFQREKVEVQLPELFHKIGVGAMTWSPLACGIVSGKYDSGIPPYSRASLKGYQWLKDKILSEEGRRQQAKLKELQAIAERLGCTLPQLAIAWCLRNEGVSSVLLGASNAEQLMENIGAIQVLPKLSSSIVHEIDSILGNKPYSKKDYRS

[5] = target: Voltage-gated potassium channel subunit beta-2 (Rattus norvegicus) (UniProt P62483); assay: KvBeta positive modulators, primary screen, biochemical, NADPH fluorescence (AID 623;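 active means NADPH fluorescence slope more negative than the mean of all samples by about 3 SD, 99.7% confidence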;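 further: fluorescence intensity change per second fitted from 20 to 320 s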); settings: Recombinant KvBeta, NADPH fluorescence decrease slope, 10 min; at 10 µM; stronger effect = lower value
[6] = target: Alpha-2C adrenergic receptor (Homo sapiens) (UniProt P18825); assay: modulators of alpha2C/GIRK thallium flux, primary screen, cell-based, HEK293 alpha2C/GIRK1/2 (AID 624;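 active means fluorescence slope after compound addition differing from the mean of all screened samples at 99.7% confidence, in either direction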;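 further: slope of fluorescence ratio to pre-addition baseline per second over 15 to 24 s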); settings: thallium flux BTC fluorescence, at 10 µM, actives lie on both sides
Sequence of Alpha-2C adrenergic receptor (Homo sapiens) (P18825 whole entry, looked up): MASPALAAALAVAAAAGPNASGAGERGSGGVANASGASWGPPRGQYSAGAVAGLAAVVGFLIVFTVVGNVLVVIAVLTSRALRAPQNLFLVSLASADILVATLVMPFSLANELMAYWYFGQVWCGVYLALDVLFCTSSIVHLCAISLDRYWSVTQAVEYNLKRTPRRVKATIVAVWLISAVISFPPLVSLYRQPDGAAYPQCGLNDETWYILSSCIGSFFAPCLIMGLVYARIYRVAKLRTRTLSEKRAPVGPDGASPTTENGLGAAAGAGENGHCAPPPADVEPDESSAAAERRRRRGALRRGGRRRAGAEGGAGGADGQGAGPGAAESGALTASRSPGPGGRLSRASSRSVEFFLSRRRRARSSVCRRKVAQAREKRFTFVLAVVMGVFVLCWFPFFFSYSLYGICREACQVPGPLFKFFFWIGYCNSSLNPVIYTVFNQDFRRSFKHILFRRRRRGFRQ

[7] = inhibitors of larval lipid processing in zebrafish, primary screen, whole organism, PED6 fluorescence, gall bladder and intestine (AID 686;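 active means a full or partial loss of lipid-probe fluorescence in the fish gall bladder, intestine or both, judged by eye; inactive means no fluorescence loss, or compound toxic to the fish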;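 further: larvae 5 to 7 days old with five fish per well; signal comes from phospholipase A2 cleavage of quenched PED6 carried via bile; overnight exposure to compound and PED6 before scoring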); settings: Zebrafish larvae PED6 lipid processing, fluorescence scoring; screened at 20 µM (by protocol)
Method in brief: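 Test system – live zebrafish larvae aged 5-7 days, whole organism · Buffer or medium – E3 fish medium · Reagent – quenched phospholipase substrate PED6, 100 nM final, ingested by larvae · Doses – 20 µM single dose · Incubation – overnight compound and PED6 incubation · Technique – visual fluorescence microscopy scoring of gall bladder, gut · Read-out basis – visual per-well fluorescence inhibition score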

[8] = inhibitors of Sendai virus-induced IRF3 signaling, primary screen, TLR/RLR signaling modifier project, cell-based, Sendai virus stimulus, luciferase, 10K MLSCN set (AID 602276;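 active means inhibition at or above 50% at 10 µM; inactive means inhibition below 50%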;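 further: firefly luciferase from ISG56 promoter only with Renilla not read in this screen; 0% = Sendai virus plus DMSO and 100% = medium plus DMSO without virus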); settings: HEK293 RL24 IRF3 luciferase reporter, at 10 µM, stronger effect = higher value
[9] = inhibitors of poly I:C-induced TLR3 signaling, primary screen, cell-based, poly I:C stimulus, luciferase, 10K MLSCN set (AID 602277;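 active means inhibition of the reporter signal at or above 50%; inactive means inhibition below 50%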); settings: HEK293-TLR3 RL24 IRF3 luciferase reporter, at 10 µM, stronger effect = higher value

Row | Compound | cell count [1] | inhibition [1] | inhibition of aggregation [2] | nuclei count [2] [%] | inhibition [3] | nuclei count [3] [%] | fluorescence slope [4] | NADPH fluorescence slope [5] | slope [6] | outcome [7] | inhibition [8] | inhibition [9]
1 | O=C(CCC(=O)OCC(=O)c1ccccc1)NC1CCCCC1 | 449 | 1.2% (inactive) | 1.6% (inactive) | 95 | 30.3% (inactive) | 112 | -0.356 (inactive) | -6.3e-05 (inactive) | 0.00794 (inactive) | inactive | -0.183% (inactive) | 97.3% (active)
2 | CC1CCCC(C)N1CCNC(=O)C1CCN(S(=O)(=O)N2CCCCC2)CC1 (stereo unspecified) | 383 | 4.2% (inactive) | 17.2% (inactive) | 104 | -93.7% (inactive) | 115 | -0.384 (inactive) | 1.9e-05 (inactive) | 0.00471 (inactive) | inactive | -6.08% (inactive) | -0.147% (inactive)
3 | O=C(O)COc1cccc(NC(=O)C2CCCO2)c1 (stereo unspecified) | 308 | -7% (inactive) | 0.8% (inactive) | 97.2 | -14.3% (inactive) | 90 | -0.471 (inactive) | 1.1e-05 (inactive) | 0.00558 (inactive) | inactive | -6.85% (inactive) | -4.06% (inactive)
4 | CC(CCc1ccccc1)NC(=O)C1CCN(S(=O)(=O)c2cnc[nH]2)CC1 (stereo unspecified) | 554 | -20.8% (inactive) | -7.9% (inactive) | 107 | 16.4% (inactive) | 110 | -0.367 (inactive) | -5.5e-05 (inactive) | 0.00556 (inactive) | inactive | 9.51% (inactive) | 18% (inactive)
5 | O=C(CN1C(=O)c2ccccc2C1=O)Nc1ccc(S(=O)(=O)NCC2CCCO2)cc1 (stereo unspecified) | 389 | -6% (inactive) | -2.4% (inactive) | 93.4 | -52.4% (inactive) | 107 | -0.412 (inactive) | -2.5e-05 (inactive) | 0.00503 (inactive) | inactive | -1.96% (inactive) | 98.2% (active)
6 | O=C(CSc1nnc(-c2ccco2)n1CC1CCCO1)NC1CCCC1 (stereo unspecified) | 336 | -6.2% (inactive) | 10.7% (inactive) | 101 | -15.3% (inactive) | 121 | -0.361 (inactive) | -5.1e-05 (inactive) | 0.00445 (inactive) | inactive | 7.82% (inactive) | 4.4% (inactive)
7 | CCC1CCCCN1CCCNC(=O)c1ccc(CS(=O)(=O)Cc2ccccc2F)o1 (stereo unspecified) | 618 | -20.5% (inactive) | 7.5% (inactive) | 94.4 | -64.6% (inactive) | 91 | -0.416 (inactive) | -5.4e-05 (inactive) | 0.00482 (inactive) | inactive | 6.88% (inactive) | 20.5% (inactive)
8 | CCCCc1c(O)nc(SCC(=O)Nc2ccc3c(c2)CCC3)[nH]c1=O | 569 | -18.3% (inactive) | -3% (inactive) | 75.8 | -5.9% (inactive) | 87.2 | -0.368 (inactive) | -6.1e-05 (inactive) | 0.00495 (inactive) | inactive | 10.6% (inactive) | 7.8% (inactive)
9 | COc1ccc(S(=O)(=O)N2CCN(S(=O)(=O)c3ccc4c(c3)OCCO4)CC2)cc1C | 377 | 4% (inactive) | -8.3% (inactive) | 114 | 15.9% (inactive) | 85 | -0.223 (inactive) | -5.5e-05 (inactive) | 0.00641 (inactive) | inactive | 16.8% (inactive) | 26.6% (inactive)
10 | COc1cc2c(cc1NC(=O)CSc1nnc(Cc3cccs3)n1C)oc1ccccc12 | 368 | 4.7% (inactive) | 9.3% (inactive) | 104 | -30.5% (inactive) | 112 | -0.45 (inactive) | -0.000107 (inactive) | 0.00401 (inactive) | inactive | 13.9% (inactive) | 5.76% (inactive)
11 | O=c1c2[nH]c3ccc(Cl)cc3c2ncn1Cc1ccccn1 | 302 | -3.6% (inactive) | -30.4% (inactive) | 83.4 | -31.6% (inactive) | 107 | -0.392 (inactive) | -4.3e-05 (inactive) | 0.00522 (inactive) | inactive | -2.53% (inactive) | 5.03% (inactive)
12 | CCCCCc1nnc(NC(=O)Cc2cccs2)s1 | 325 | 3.8% (inactive) | -1.3% (inactive) | 93.5 | -23.7% (inactive) | 95.6 | -0.412 (inactive) | -5.9e-05 (inactive) | 0.00431 (inactive) | inactive | 11.9% (inactive) | 1.2% (inactive)
13 | CCOCC(O)CS(=O)Cc1ccccc1 (stereo unspecified) | 343 | -7.4% (inactive) | 4.7% (inactive) | 99.4 | -38.6% (inactive) | 126 | -0.358 (inactive) | -6.9e-05 (inactive) | 0.00589 (inactive) | inactive | 8.68% (inactive) | 14.1% (inactive)
